Laboratory results published in ChEMBL document CHEMBL4020709, “4-Indolyl-N-hydroxyphenylacrylamides as potent HDAC class I and IIB inhibitors in vitro and in vivo” (Eur J Med Chem, 2017).
Active and inactive are the calls of the source. The rule behind the calls is not given here.

Experiments:
PC-3 [1] = assay: cells; type: functional; conditions: Homo sapiens, PC-3, 48 h
ASPC1 = assay: cells; type: functional; conditions: Homo sapiens, ASPC1, 48 h
[2] = Inhibition of HDAC in human HeLa cell nuclear extract using […] as substrate after 30 mins by fluorescence assay; type: cell-free
Outline: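 HeLa nuclear extract was incubated with fluorometric HDAC substrate in assay buffer at 37°C for 30 min. Lysine developer was then added for a further 30 min at 37°C. Fluorescence was read at ex 355/em 460 nm. Negative controls lacked extract, substrate, or both.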

A549 = assay: cells; type: functional; conditions: Homo sapiens, A549, 48 h
MDA-MB-231 = assay: cells; type: functional; conditions: Homo sapiens, MDA-MB-231, 48 h
Homo sapiens [3] = species: Homo sapiens; conditions: at 1 µM
Mus musculus [4] = assay: In-vivo inhibition of HDAC in ip dosed nude mouse xenografted with human PC3 cells assessed as upregulation of acetyl-histone 3 expression by hematoxylin/eosin staining based immunohistochemical analysis; type: functional, organism-based
Outline: (§1)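 PC3 xenograft tumors were formalin-fixed and paraffin-embedded, then sectioned. Sections were deparaffinized and rehydrated, and endogenous peroxidase was quenched with 3% H2O2. Antigen retrieval used pH 9 buffer at 80°C overnight, followed by blocking with fat-free milk. Primary antibody (acetyl-histone H3, HDAC1 or HDAC2) was applied at 4°C overnight, then secondary antibody, then Mayer's hematoxylin counterstain. Separate sections received H&E staining.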

PC-3 [5] = assay: Antitumor activity against human PC3 cells xenografted in nude mouse assessed as reduction in tumor volume administered ip every other day for 18 days measured twice weekly; type: functional, organism-based
Outline: (§2)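 Male nude mice were implanted s.c. in the flank with PC3 cells (1 × 10^7 per mouse) mixed with Matrigel. Dosing began at a tumor size of about 100 mm³ and was given i.p. every other day for 18 days. Tumors were measured by caliper twice weekly, and volume was calculated as length × width²/2. %TGI was derived from mean tumor volume against the vehicle group, compared by one-way ANOVA.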

Histone deacetylase 8 = target: T1, Histone deacetylase 8 (Homo sapiens, UniProt Q9BY41); assay: Inhibition of recombinant human full length HDAC8 using Fluor-de-Lys as substrate after 60 mins by spectrofluorimetric analysis
T1 sequence (Q9BY41 whole entry): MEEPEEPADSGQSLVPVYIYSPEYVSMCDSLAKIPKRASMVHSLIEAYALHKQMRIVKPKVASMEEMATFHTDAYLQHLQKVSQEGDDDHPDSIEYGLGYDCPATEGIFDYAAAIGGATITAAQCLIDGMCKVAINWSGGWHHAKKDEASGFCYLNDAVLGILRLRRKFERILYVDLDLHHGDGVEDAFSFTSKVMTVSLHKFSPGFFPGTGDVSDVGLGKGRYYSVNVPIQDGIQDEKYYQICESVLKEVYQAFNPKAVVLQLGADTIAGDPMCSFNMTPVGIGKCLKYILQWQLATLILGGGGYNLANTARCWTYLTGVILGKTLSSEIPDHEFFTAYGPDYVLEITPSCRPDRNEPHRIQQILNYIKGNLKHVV

PC-3 [6] = assay: Antitumor activity against human PC3 cells xenografted in nude mouse assessed as tumor growth inhibition at 40 mg/kg, ip administered every other day for 18 days measured twice weekly; type: functional; conditions: PC-3, ip, 432 h, read-out: TGI
Outline: as §2

Histone deacetylase 1 = Histone deacetylase 1 (Homo sapiens, UniProt Q13547); assay: Inhibition of recombinant human full length HDAC1 using Fluor-de-Lys as substrate after 60 mins by spectrofluorimetric analysis
Histone deacetylase 1, sequence (Q13547 whole entry): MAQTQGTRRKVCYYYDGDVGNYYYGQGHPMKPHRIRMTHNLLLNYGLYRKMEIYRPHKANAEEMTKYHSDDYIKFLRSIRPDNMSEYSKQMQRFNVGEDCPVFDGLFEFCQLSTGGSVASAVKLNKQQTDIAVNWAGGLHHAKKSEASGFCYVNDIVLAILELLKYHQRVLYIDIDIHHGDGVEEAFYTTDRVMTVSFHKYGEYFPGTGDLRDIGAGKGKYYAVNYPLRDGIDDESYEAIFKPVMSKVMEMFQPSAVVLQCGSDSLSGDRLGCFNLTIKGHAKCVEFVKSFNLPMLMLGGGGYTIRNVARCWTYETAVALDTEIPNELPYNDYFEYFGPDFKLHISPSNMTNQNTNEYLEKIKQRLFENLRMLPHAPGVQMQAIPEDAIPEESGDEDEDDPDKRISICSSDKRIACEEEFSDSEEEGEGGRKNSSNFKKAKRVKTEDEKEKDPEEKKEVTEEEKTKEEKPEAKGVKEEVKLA

[7] = target: T2, Protein deacetylase HDAC6 (Homo sapiens, UniProt Q9UBN7); assay: Inhibition of recombinant human full length HDAC6 using Fluor-de-Lys as substrate after 60 mins by spectrofluorimetric analysis
T2 sequence (Q9UBN7 whole entry): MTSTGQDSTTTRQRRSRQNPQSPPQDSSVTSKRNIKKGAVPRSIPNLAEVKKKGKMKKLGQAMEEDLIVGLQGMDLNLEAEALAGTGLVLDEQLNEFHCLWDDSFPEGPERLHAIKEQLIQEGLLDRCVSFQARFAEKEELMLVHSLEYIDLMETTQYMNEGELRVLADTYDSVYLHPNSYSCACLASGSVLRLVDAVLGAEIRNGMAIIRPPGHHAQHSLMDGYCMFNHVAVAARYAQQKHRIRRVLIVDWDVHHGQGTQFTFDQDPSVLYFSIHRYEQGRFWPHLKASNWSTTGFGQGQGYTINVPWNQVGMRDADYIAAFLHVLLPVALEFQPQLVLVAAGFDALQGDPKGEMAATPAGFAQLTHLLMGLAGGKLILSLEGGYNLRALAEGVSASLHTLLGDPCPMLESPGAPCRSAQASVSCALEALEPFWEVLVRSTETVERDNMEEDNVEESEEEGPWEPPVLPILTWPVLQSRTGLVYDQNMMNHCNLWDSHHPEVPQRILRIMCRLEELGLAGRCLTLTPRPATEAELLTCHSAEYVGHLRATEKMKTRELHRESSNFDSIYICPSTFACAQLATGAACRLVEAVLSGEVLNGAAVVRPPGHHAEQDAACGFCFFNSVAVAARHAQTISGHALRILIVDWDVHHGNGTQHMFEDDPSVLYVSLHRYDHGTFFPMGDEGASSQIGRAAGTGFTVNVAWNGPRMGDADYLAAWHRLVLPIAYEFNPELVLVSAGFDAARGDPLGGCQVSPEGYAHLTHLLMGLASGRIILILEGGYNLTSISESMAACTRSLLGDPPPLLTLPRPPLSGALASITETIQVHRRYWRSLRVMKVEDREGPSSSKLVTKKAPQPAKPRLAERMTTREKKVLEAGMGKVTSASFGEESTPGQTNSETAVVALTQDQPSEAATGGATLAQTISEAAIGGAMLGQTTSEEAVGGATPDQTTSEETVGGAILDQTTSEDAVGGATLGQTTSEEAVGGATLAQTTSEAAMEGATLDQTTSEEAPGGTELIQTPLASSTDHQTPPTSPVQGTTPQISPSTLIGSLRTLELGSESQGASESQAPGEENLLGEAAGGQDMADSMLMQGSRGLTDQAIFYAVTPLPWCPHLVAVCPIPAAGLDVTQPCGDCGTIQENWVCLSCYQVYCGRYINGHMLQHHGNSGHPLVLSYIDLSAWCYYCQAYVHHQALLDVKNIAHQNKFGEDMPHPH

Mus musculus [8] = assay: Effect on HDAC1 expression in nude mouse xenografted with human PC3 cells at 20 and 40 mg/kg, ip administered every other day for 18 days measured twice weekly by hematoxylin/eosin staining based immunohistochemical analysis; type: functional, organism-based
Outline: as §1

Mus musculus [9] = assay: Toxicity in nude mouse xenografted with human PC3 cells assessed as weight loss at 20 to 40 mg/kg, ip administered every other day for 18 days; type: organism-based; conditions: in vivo, 432 h
Outline: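 Male nude mice carried s.c. PC3 flank xenografts (1 × 10^7 cells with Matrigel). They received i.p. vehicle, 20 mg/kg or 40 mg/kg every other day for 18 days, and body weight (g) was tracked over the study.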

Histone deacetylase 4 = Histone deacetylase 4 (Homo sapiens, UniProt P56524); assay: Inhibition of recombinant human full length HDAC4 using Fluor-de-Lys as substrate after 60 mins by spectrofluorimetric analysis
Histone deacetylase 4, sequence (P56524 whole entry): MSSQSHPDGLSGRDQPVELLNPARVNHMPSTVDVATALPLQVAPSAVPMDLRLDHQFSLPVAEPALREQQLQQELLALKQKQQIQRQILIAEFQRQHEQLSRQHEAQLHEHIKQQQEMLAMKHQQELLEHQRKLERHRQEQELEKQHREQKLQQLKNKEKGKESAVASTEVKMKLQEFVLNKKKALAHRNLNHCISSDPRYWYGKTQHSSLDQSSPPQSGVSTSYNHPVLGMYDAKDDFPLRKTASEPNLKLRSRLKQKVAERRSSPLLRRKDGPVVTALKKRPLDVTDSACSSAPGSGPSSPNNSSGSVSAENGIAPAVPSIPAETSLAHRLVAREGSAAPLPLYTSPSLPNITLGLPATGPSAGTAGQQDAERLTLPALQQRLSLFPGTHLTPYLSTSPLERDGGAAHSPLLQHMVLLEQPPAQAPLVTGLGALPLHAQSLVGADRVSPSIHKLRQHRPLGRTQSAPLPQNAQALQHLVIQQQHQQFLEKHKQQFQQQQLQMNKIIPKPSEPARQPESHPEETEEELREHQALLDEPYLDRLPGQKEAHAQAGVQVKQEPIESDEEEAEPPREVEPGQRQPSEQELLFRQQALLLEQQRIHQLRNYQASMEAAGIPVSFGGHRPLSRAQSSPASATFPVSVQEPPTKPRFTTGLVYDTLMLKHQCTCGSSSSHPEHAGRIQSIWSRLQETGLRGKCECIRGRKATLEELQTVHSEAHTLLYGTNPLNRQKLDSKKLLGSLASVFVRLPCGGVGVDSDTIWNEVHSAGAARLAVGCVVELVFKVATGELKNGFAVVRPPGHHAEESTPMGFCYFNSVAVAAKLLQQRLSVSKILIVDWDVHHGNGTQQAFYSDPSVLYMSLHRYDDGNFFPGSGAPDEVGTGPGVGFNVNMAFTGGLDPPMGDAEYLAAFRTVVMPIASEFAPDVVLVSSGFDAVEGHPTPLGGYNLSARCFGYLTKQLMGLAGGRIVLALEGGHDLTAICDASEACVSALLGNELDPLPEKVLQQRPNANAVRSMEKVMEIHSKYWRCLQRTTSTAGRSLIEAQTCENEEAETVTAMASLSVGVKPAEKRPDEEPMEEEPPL

Histone deacetylase 2 = Histone deacetylase 2 (Homo sapiens, UniProt Q92769); assay: Inhibition of recombinant human full length HDAC2 using Fluor-de-Lys as substrate after 60 mins by spectrofluorimetric analysis
Histone deacetylase 2, sequence (Q92769 whole entry): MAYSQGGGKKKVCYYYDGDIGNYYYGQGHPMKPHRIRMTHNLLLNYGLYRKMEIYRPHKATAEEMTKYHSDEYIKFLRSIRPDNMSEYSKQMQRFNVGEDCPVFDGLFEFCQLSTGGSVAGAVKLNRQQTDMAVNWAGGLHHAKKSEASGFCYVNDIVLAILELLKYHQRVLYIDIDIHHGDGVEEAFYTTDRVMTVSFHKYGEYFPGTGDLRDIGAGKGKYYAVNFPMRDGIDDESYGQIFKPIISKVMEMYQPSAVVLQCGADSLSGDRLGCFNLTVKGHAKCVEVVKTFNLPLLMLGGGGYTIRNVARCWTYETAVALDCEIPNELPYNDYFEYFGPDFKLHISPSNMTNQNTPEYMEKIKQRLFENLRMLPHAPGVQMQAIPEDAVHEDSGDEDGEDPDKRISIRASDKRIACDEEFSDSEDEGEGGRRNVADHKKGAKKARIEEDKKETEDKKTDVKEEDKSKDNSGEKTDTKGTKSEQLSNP

Mus musculus [10] = assay: Downregulation of HDAC2 expression in nude mouse xenografted with human PC3 cells at 40 mg/kg, ip administered every other day for 18 days measured twice weekly by hematoxylin/eosin staining based immunohistochemical analysis; type: functional, organism-based
Outline: as §1

Homo sapiens [11] = species: Homo sapiens; conditions: at 1 µM; remark: listed apart in the source
PC-3 [12] = assay: Antitumor activity against human PC3 cells xenografted in nude mouse assessed as tumor growth inhibition at 20 mg/kg, ip administered every other day for 18 days measured twice weekly; type: functional; conditions: PC-3, ip, 432 h, read-out: TGI
Outline: as §2

Row | Structure (SMILES) | GI50 (PC-3 [1]) [nM] | GI50 (ASPC1) [nM] | IC50 [2] [nM] | GI50 (A549) [nM] | GI50 (MDA-MB-231) [nM] | further results
1 | O=C(/C=C/c1cccc(S(=O)(=O)NCCc2ccc3[nH]ccc3c2)c1)NO | 330 | 2780 | 52.2 | 820 | 2470 | 
2 | Nc1ccccc1NC(=O)c1ccc(CNC(=O)OCc2cccnc2)cc1 [ENTINOSTAT] | 430 | 6900 | > 1000 | 5760 | 1410 | 
3 | O=C(/C=C/c1cccc(S(=O)(=O)NCCc2cccc3[nH]ccc23)c1)NO | 310 | 3850 | 30.4 | 870 | 2060 | 
4 | O=C(/C=C/c1ccc(S(=O)(=O)NCc2cccc3[nH]ccc23)cc1)NO | 860 | 4560 | 7.17 | 1650 | 3550 | 
5 | O=C(/C=C/c1ccc(S(=O)(=O)NCCc2cccc3[nH]ccc23)cc1)NO | 140 | 240 | 8.56 | 250 | 320 | inhibition (Homo sapiens [3]): Active; Activity (Mus musculus [4]): Dose-dependent effect; Activity (PC-3 [5]): Dose-dependent effect; IC50 (Histone deacetylase 8): > 100 nM; inhibition in vivo at 40 mg/kg (PC-3 [6]): 62.2%; IC50 (Histone deacetylase 1): 1.28 nM; IC50 [7]: 8.32 nM; Activity (Mus musculus [8]): inactive; Activity (Mus musculus [9]): Non-Toxic; IC50 (Histone deacetylase 4): > 100 nM; IC50 (Histone deacetylase 2): 0.9 nM; Activity (Mus musculus [10]): Active; inhibition (Homo sapiens [11]): Active; inhibition in vivo at 20 mg/kg (PC-3 [12]): 51.6%
6 | O=C(CCCCCCC(=O)Nc1ccccc1)NO [VORINOSTAT] |  |  | 131 |  |  | 
7 | O=C(/C=C/c1ccc(S(=O)(=O)Nc2cccc3[nH]ccc23)cc1)NO | 3490 | > 10000 | > 1000 | > 10000 | > 10000 | 
8 | Cn1ccc2c(CCNS(=O)(=O)c3ccc(/C=C/C(=O)NO)cc3)cccc21 | 150 | 160 | 14.3 | 250 | 80 | IC50 (Histone deacetylase 8): > 100 nM; IC50 (Histone deacetylase 1): 1.34 nM; IC50 [7]: 6.8 nM; IC50 (Histone deacetylase 4): > 100 nM; IC50 (Histone deacetylase 2): 0.53 nM
9 | O=C(/C=C/c1ccc(S(=O)(=O)NCCc2ccc3[nH]ccc3c2)cc1)NO | 310 | 3970 | 76.1 | 600 | 9910 | 
10 | COc1ccc(S(=O)(=O)n2ccc3c(CCNS(=O)(=O)c4ccc(/C=C/C(=O)NO)cc4)cccc32)cc1 | 2880 | 12500 | 60 | 4350 | 5850 | 
11 | O=C(/C=C/c1cccc(S(=O)(=O)Nc2ccccc2)c1)NO [BELINOSTAT] | 310 | 650 | 81 | 230 | 280 | IC50 (Histone deacetylase 4): > 1000 nM
